ChEMBL document CHEMBL4428053, “Application of a Parallel Synthetic Strategy in the Discovery of Biaryl Acyl Sulfonamides as Efficient and Selective NaV1.7 Inhibitors” (J Med Chem, 2016)
Active and inactive are the calls of the source. The calls are words filed in the database; no cut-off is given here.

How the values were obtained:
[1] = molecular target: T1, Sodium channel protein type 9 subunit alpha (Homo sapiens, UniProt Q15858); assay: Inhibition of human Nav1.7 expressed in HEK293 cells at 5 uM incubated for 3 to 5 mins at -125 mV holding potential by electrophysiology assay relative to control; type: cell-based
Target sequence in this assay (Q15858 whole entry, looked up): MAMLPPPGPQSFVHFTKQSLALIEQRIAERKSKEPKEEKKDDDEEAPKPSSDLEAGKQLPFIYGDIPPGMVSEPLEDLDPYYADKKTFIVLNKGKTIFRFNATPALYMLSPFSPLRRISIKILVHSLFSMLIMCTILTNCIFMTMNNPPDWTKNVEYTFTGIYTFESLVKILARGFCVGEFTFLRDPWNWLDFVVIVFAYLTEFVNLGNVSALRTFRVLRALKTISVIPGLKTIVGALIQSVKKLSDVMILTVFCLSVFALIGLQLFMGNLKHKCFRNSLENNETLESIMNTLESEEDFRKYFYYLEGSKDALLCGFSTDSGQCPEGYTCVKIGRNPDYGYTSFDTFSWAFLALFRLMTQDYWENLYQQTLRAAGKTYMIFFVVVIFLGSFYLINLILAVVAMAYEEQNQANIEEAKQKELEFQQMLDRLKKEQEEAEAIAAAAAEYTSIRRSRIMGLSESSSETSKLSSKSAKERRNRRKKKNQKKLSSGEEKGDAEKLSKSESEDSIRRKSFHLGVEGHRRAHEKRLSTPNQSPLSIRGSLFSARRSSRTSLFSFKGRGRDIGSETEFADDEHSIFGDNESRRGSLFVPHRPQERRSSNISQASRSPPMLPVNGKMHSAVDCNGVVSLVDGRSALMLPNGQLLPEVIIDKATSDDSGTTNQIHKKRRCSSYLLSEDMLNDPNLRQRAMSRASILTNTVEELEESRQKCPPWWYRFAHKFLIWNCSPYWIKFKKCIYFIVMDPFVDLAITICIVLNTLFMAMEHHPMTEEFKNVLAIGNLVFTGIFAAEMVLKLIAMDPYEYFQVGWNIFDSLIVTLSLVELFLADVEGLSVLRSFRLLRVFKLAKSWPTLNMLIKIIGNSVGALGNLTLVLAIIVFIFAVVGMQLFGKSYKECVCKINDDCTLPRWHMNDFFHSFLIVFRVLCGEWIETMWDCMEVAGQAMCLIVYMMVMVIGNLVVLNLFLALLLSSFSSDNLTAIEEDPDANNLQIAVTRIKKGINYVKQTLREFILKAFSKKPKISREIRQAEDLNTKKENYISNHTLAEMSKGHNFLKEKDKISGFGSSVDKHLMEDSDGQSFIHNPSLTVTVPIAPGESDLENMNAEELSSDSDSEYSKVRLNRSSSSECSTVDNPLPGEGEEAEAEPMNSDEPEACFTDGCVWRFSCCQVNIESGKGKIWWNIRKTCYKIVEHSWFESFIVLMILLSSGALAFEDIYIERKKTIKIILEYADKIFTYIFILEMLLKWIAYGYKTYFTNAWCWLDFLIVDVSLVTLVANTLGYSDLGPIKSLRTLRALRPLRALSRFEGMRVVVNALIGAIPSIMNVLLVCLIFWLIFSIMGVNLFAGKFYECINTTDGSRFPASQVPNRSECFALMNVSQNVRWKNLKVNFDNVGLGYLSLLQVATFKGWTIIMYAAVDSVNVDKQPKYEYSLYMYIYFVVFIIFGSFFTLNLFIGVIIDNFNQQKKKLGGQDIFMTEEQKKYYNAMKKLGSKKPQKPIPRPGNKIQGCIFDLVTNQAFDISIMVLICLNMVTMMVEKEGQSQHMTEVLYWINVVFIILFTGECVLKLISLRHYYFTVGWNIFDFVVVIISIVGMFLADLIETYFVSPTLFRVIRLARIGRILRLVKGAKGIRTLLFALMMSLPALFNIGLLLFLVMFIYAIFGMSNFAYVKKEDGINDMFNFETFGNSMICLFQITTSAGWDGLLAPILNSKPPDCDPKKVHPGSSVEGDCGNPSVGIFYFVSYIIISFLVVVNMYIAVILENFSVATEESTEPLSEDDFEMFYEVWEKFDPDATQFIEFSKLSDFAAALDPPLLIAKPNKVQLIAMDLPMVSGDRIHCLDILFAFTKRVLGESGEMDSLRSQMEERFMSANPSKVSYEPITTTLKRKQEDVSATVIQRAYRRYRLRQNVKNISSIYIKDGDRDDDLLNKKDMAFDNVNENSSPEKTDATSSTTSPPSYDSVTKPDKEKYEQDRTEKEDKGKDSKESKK

in vitro [2] = conditions: human, liver microsomes
in vitro [3] = conditions: rat, liver microsomes
[4] = molecular target: Sodium channel protein type 5 subunit alpha (Homo sapiens, UniProt Q14524); assay: Inhibition of human Nav1.5 expressed in HEK293 cells incubated for 3 to 5 mins at -50 mV holding potential by electrophysiology assay; type: cell-based
[5] = molecular target: T1, Sodium channel protein type 9 subunit alpha; assay: Inhibition of human Nav1.7 expressed in HEK293 cells incubated for 3 to 5 mins at -125 mV holding potential by electrophysiology assay; type: cell-based
Target sequence in this assay (Q15858 whole entry): as the sequence (Q15858 whole entry, looked up) above

[6] = Protein binding in rat plasma at 5 uM after 45 mins by LC-MS/MS analysis; type: ADME, cell-free; conditions: read-out: PPB
[7] = Clearance in Harlan rat at 1 mg/kg, iv by LC-MS/MS analysis; type: ADME, organism-based; conditions: in vivo
Procedure, shortened: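 Male fed rats. The IV dose was given in 100% DMSO. The oral dose was given in 1% Tween 80, 2% HPMC, 97% water/NaOH (pH 8.5).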

[8] = molecular target: Voltage-gated inwardly rectifying potassium channel KCNH2 (Homo sapiens, UniProt Q12809)
Mus musculus = assay: In vivo inhibition of Nav1.7 in C57BL/6 mouse assessed as reduction in histamine-induced scratching bouts at 30 mg/kg, po administered 4 hrs prior to histamine challenge measured for 15 mins; type: functional, organism-based
Procedure, shortened: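 Mice were dosed orally with vehicle, diphenhydramine (30 mg/kg, n = 8) or test article at 30 (n = 9), 100 (n = 10) or 300 (n = 10) mg/kg; vehicle n = 12. All groups received histamine intradermally. Total scratch bouts were counted, with unbound plasma concentration reported per dose. Statistics: one-way ANOVA with Dunnett's test versus vehicle.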

Homo sapiens = species: Homo sapiens; assay: Selectivity ratio of IC50 for human Nav1.5 expressed in HEK293 cells to human Nav1.7 expressed in HEK293 cells; type: cell-based
Procedure, shortened: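 IC50s come from PatchXpress automated electrophysiology, and the ratio divides the hNav1.5 IC50 by the hNav1.7 IC50. For hNav1.7, cells were held at a voltage giving 20-50% channel inactivation. For hNav1.5, cells were held at -50 mV on the same platform.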

Cytochrome P450 3A4 [9] = molecular target: T2, Cytochrome P450 3A4 (Homo sapiens, UniProt P08684)
Cytochrome P450 2D6 [10] = molecular target: T3, Cytochrome P450 2D6 (Homo sapiens, UniProt P10635)
Cytochrome P450 2D6 [11] = molecular target: T3, Cytochrome P450 2D6; remark: listed apart in the source
Cytochrome P450 3A4 [12] = molecular target: T2, Cytochrome P450 3A4; remark: listed apart in the source
Cytochrome P450 2C9 [13] = molecular target: T4, Cytochrome P450 2C9 (Homo sapiens, UniProt P11712)
Cytochrome P450 2C9 [14] = molecular target: T4, Cytochrome P450 2C9; remark: listed apart in the source

Sodium channel protein type 5 subunit alpha, sequence (Q14524 whole entry): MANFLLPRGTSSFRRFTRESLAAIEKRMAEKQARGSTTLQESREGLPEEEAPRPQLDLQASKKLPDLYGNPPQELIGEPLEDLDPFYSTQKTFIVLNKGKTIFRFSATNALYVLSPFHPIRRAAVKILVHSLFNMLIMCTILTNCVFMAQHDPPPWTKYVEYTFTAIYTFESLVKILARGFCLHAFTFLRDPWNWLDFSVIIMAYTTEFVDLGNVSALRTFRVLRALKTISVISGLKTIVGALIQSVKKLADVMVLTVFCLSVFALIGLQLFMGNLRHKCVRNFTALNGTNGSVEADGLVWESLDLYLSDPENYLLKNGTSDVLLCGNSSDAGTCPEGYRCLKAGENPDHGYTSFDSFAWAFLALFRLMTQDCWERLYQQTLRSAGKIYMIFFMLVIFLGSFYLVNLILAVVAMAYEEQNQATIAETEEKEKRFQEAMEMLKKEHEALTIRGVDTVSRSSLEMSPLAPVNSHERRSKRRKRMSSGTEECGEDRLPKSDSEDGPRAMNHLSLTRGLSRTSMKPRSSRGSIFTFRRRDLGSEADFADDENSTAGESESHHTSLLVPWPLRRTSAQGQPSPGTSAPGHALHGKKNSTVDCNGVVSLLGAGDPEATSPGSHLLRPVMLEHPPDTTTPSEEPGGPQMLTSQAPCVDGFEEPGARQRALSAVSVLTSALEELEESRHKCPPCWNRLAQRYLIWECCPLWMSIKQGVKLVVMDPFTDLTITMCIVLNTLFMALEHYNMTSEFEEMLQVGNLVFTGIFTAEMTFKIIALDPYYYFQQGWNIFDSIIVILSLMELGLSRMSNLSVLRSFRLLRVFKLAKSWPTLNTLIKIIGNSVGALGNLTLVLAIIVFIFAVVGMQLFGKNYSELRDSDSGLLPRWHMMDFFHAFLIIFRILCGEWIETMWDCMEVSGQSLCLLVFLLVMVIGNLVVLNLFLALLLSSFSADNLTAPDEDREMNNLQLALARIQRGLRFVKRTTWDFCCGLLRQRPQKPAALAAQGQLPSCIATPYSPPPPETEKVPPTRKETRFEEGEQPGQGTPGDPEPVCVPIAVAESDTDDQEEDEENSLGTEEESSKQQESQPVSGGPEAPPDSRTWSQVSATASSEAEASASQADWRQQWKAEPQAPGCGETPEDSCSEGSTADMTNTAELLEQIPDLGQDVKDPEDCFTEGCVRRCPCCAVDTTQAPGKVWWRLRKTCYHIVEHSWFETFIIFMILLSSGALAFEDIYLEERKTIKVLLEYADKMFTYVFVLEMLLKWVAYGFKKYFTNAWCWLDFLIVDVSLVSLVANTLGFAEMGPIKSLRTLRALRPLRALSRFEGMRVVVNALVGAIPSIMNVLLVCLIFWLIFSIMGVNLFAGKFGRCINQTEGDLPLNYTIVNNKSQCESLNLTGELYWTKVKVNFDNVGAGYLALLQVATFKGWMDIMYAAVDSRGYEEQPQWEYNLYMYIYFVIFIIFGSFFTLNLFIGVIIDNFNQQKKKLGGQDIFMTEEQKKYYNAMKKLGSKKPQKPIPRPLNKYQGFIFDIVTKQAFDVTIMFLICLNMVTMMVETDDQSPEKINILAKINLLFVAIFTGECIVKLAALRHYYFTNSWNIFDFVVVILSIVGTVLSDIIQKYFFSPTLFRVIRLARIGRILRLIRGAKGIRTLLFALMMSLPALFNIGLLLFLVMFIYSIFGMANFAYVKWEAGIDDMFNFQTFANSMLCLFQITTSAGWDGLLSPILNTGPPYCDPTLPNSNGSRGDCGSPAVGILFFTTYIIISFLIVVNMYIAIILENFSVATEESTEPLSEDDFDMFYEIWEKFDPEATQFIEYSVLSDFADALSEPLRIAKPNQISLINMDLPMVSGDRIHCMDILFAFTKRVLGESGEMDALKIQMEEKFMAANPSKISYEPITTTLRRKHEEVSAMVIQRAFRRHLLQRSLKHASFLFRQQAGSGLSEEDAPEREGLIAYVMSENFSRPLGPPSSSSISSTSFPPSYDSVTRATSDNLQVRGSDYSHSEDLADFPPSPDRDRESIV
T3 sequence (P10635 whole entry): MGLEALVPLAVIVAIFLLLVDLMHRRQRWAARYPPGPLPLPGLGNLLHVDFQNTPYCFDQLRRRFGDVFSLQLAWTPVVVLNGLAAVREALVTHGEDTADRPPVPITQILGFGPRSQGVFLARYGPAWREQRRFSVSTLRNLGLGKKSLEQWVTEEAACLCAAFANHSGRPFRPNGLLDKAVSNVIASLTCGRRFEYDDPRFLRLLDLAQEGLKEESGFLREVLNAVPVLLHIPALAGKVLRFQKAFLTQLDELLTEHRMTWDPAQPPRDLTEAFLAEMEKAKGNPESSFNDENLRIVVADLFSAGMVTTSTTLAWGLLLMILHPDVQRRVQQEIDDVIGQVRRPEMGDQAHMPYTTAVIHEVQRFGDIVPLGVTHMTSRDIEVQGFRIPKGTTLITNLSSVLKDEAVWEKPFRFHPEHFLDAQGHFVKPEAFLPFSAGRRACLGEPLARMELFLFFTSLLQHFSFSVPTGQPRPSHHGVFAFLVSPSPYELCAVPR
T2 sequence (P08684 whole entry): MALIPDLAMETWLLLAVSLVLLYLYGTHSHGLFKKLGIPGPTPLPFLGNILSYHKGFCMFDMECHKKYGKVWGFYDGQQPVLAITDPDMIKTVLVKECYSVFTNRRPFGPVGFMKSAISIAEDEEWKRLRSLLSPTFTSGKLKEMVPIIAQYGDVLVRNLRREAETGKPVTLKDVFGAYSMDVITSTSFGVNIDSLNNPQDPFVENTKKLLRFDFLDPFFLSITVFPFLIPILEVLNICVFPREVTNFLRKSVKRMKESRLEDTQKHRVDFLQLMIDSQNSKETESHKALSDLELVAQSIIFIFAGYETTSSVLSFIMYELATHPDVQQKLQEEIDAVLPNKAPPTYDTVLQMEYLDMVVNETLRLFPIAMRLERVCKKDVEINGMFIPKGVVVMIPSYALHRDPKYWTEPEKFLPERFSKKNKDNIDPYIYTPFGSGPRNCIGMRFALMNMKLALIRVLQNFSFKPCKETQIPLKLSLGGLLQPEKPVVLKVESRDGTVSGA

SMILES | inhibition [1] | microsomal CLint at 1 µM (in vitro [2]) | microsomal CLint at 1 µM (in vitro [3]) | IC50 [4] | IC50 [5] | further results
CS(=O)(=O)NC(=O)C1CCN(C(=O)c2ccc(Cl)c(Cl)c2)C1 (stereo unspecified) | < 5% | – | – | – | – | –
CS(=O)(=O)NC(=O)C1CC(=O)N(Cc2ccc(Cl)c(Cl)c2)C1 (stereo unspecified) | < 5% | – | – | – | – | –
COc1cc(C(=O)NS(C)(=O)=O)ccc1-c1cnc(N2CCC[C@H]2C(C)C)c(Cl)c1 | – | 385 µL/min/mg | 40 µL/min/mg | 2.5 µM | – | –
CS(=O)(=O)NC(=O)Cc1ccc(NS(=O)(=O)c2ccc(Cl)c(Cl)c2)cc1 | < 5% | – | – | – | – | –
CC(C)COc1ncc(-c2ccc(C(=O)NS(C)(=O)=O)cc2F)cc1Cl | – | 27 µL/min/mg | 22 µL/min/mg | 23 µM | 0.66 µM | –
COc1cc(C(=O)NS(C)(=O)=O)ccc1-c1cnc(OC2CCC2)c(Cl)c1 | – | 102 µL/min/mg | 17 µL/min/mg | 17.8 µM | 0.55 µM | –
CC(C)COc1ncc(-c2c(F)cc(C(=O)NS(C)(=O)=O)cc2F)cc1Cl | – | – | – | – | 1.24 µM | –
CC(C)COc1ncc(-c2ccc(C(=O)NS(C)(=O)=O)cc2C2=CCOC2)cc1Cl | – | > 399 µL/min/mg | < 14 µL/min/mg | > 42 µM | 0.26 µM | –
CC(C)COc1ncc(-c2ncc(C(=O)NS(C)(=O)=O)cc2F)cc1Cl | – | 18 µL/min/mg | 18 µL/min/mg | – | 10.6 µM | –
CS(=O)(=O)NC(=O)c1cc(-c2ccc(Cl)c(Cl)c2)on1 | < 5% | – | – | – | – | –
COc1cc(C(=O)NS(C)(=O)=O)ccc1-c1cnc(OCC2(C)CC2)c(Cl)c1 | – | < 14 µL/min/mg | < 14 µL/min/mg | 9.3 µM | 0.2 µM | –
CS(=O)(=O)NC(=O)c1csc(Nc2ccc(Cl)c(Cl)c2)n1 | < 5% | – | – | – | – | –
CC(C)COc1ncc(-c2ccc(C(=O)NS(C)(=O)=O)cc2C(=O)N(C)C)cc1Cl | – | 19 µL/min/mg | < 14 µL/min/mg | – | > 42 µM | –
COc1cc(C(=O)NS(C)(=O)=O)ccc1-c1cnc(Oc2cc(Cl)cc(Cl)c2)c(Cl)c1 | – | < 14 µL/min/mg | < 14 µL/min/mg | 6 µM | 0.036 µM | fraction unbound at 0.75 h, 5 µM [6]: < 0.001; clearance [7]: 9.33 to 12.2 mL/min/kg
CS(=O)(=O)NC(=O)c1ccc(-c2ccc(Cl)c(Cl)c2)cc1 | – | – | – | > 42 µM | 10.7 µM | Ki [8]: > 30 µM
CS(=O)(=O)NC(=O)Cc1ccc(Cl)c(Cl)c1 | < 5% | – | – | – | – | –
CN(C)CCOC(c1ccccc1)c1ccccc1 | – | – | – | – | – | inhibition (Mus musculus): Active
COc1cc(C(=O)NS(C)(=O)=O)ccc1-c1cnc(Oc2cc(F)ccc2F)c(Cl)c1 | – | < 14 µL/min/mg | 33 µL/min/mg | 23.7 µM | – | –
CC(C)COc1ncc(Oc2nccc3cc(C(=O)NS(C)(=O)=O)ccc23)cc1Cl | – | – | – | – | 0.2 µM | –

SMILES | inhibition [1] | microsomal CLint at 1 µM (in vitro [2]) | microsomal CLint at 1 µM (in vitro [3]) | IC50 [4] | IC50 [5] | further results
COc1cc(C(=O)NS(C)(=O)=O)c(F)cc1-c1cnc(OCC2(C)CC2)c(Cl)c1 | – | 110 µL/min/mg | < 14 µL/min/mg | – | 0.062 µM | –
CS(=O)(=O)NC(=O)c1ccc2c(-c3ccc(C(F)(F)F)c(Cl)c3)nccc2c1 | – | – | – | > 30 µM | 1.55 µM | Ki [8]: > 30 µM
CS(=O)(=O)NC(=O)C1CC(=O)N(c2ccc(Cl)c(Cl)c2)C1 (stereo unspecified) | < 5% | – | – | – | – | –
CS(=O)(=O)NC(=O)CNC(=O)c1ccc(Cl)c(Cl)c1 | < 5% | – | – | – | – | –
COc1cc(C(=O)NS(C)(=O)=O)ccc1-c1cnc(Oc2cc(Cl)cc(Cl)c2)c(C(F)(F)F)c1 | – | < 14 µL/min/mg | < 14 µL/min/mg | 2.35 µM | 0.028 µM | –
CS(=O)(=O)NC(=O)CCc1ccc(Cl)c(Cl)c1 | < 5% | – | – | – | – | –
COc1cc(C(=O)NS(C)(=O)=O)ccc1-c1cnc(Sc2cccc(C)c2)c(Cl)c1 | – | 199 µL/min/mg | < 14 µL/min/mg | – | 0.16 µM | –
CS(=O)(=O)NC(=O)c1cc(F)c(COc2ccc(Cl)c(Cl)c2)cc1F | – | – | – | – | – | Ki [8]: > 30 µM
CC(C)COc1ncc(-c2ccc(C(=O)NS(C)(=O)=O)c(F)c2)cc1Cl | – | < 14 µL/min/mg | 28 µL/min/mg | 18 µM | 3.04 µM | –
COc1cc(C(=O)NS(C)(=O)=O)ccc1-c1cnc(Oc2cc(Cl)cnc2OC)c(Cl)c1 | – | < 14 µL/min/mg | < 14 µL/min/mg | 11.6 µM | 0.15 µM | –
CS(=O)(=O)NC(=O)CSCC(=O)Nc1ccc(Cl)c(Cl)c1 | < 5% | – | – | – | – | –
CC(C)COc1ncc(-c2ccc(C(=O)NS(C)(=O)=O)cc2Cl)cc1Cl | – | 30 µL/min/mg | 16.5 µL/min/mg | – | 0.29 µM | –
CC(C)(C)OC(=O)N[C@@H](CC(=O)NS(C)(=O)=O)Cc1ccc(Cl)c(Cl)c1 | < 5% | – | – | – | – | –
Cc1cc(-c2cnc(OCC(C)C)c(Cl)c2)ccc1C(=O)NS(C)(=O)=O | – | 22 µL/min/mg | < 14 µL/min/mg | – | > 42 µM | –
CS(=O)(=O)NC(=O)c1cc(-c2ccc(Cl)c(Cl)c2)nc2ccccc12 | < 5% | – | – | – | – | –
CS(=O)(=O)NC(=O)c1ccc2c(Oc3ccc(Cl)c(C(F)(F)F)c3)nccc2c1 | – | – | – | 14.4 µM | 0.28 µM | Ratio IC50 (Homo sapiens): > 40; Ki [8]: > 30 µM
O=S(=O)(Nc1ncns1)c1ccc2c(-c3ccc(C(F)(F)F)c(Cl)c3)nccc2c1 | – | – | – | 27 µM | 0.59 µM | Ki [8]: 2 µM
COc1cc(C(=O)NS(C)(=O)=O)ccc1-c1cnc(OCc2ccc(Cl)cc2)c(Cl)c1 | – | < 14 µL/min/mg | < 14 µL/min/mg | 21 µM | 0.109 µM | –
CS(=O)(=O)NC(=O)CSCc1ccc(Cl)c(Cl)c1 | < 5% | – | – | – | – | –

SMILES | inhibition [1] | microsomal CLint at 1 µM (in vitro [2]) | microsomal CLint at 1 µM (in vitro [3]) | IC50 [4] | IC50 [5] | further results
CC(C)COc1ncc(-c2ccc(C(=O)NS(C)(=O)=O)cc2C#N)cc1Cl | – | 20 µL/min/mg | < 14 µL/min/mg | 24 µM | 1.62 µM | –
CS(=O)(=O)NC(=O)c1cc(F)c(-c2ccc(Cl)c(Cl)c2)cc1F | – | – | – | > 42 µM | 2.54 µM | Ki [8]: > 30 µM
CC(C)COc1ncc(-c2ccc(C(=O)NS(C)(=O)=O)cc2C(F)(F)F)cc1Cl | – | > 399 µL/min/mg | < 14 µL/min/mg | 3.1 µM | 0.27 µM | –
CS(=O)(=O)NC(=O)c1cscc1SCc1ccc(Cl)c(Cl)c1 | < 5% | – | – | – | – | –
CC(C)COc1ncc(-c2ccc(C(=O)NS(C)(=O)=O)cc2OC(F)(F)F)cc1Cl | – | > 399 µL/min/mg | < 14 µL/min/mg | 3.7 µM | 0.14 µM | –
CS(=O)(=O)NC(=O)c1ccc2nc(-c3ccc(Cl)c(Cl)c3)cn2c1 | < 5% | – | – | – | – | –
COc1cc(C(=O)NS(C)(=O)=O)ccc1-c1cnc(Oc2cc(Cl)cc(Cl)c2)c(C#N)c1 | – | 39 µL/min/mg | 15 µL/min/mg | 16.1 µM | – | fraction unbound at 0.75 h, 5 µM [6]: < 0.001; clearance [7]: 30 mL/min/kg
CS(=O)(=O)NC(=O)c1cc(-c2ccc(Cl)c(Cl)c2)[nH]n1 | < 5% | – | – | – | – | –
COc1cc(C(=O)NS(C)(=O)=O)ccc1-c1cnc(Oc2cc(Cl)cc(Cl)c2)c(C(F)F)c1 | – | < 14 µL/min/mg | < 14 µL/min/mg | 18.8 µM | – | –
COc1cc(C(=O)NS(C)(=O)=O)c(F)cc1-c1cnc(OC2CCC2)c(Cl)c1 | – | – | – | – | 0.11 µM | –
CS(=O)(=O)NC(=O)c1cc(F)c(Oc2ccc(Cl)c(Cl)c2)cc1F | – | – | – | > 30 µM | 0.74 µM | Ki [8]: > 30 µM
CC(C)COc1ncc(-c2ccc(C(=O)NS(C)(=O)=O)c(Cl)c2)cc1Cl | – | 26 µL/min/mg | < 14 µL/min/mg | – | > 42 µM | –
Cc1nn(-c2ccc(Cl)c(Cl)c2)c(C)c1C(=O)NS(C)(=O)=O | < 5% | – | – | – | – | –
COc1cc(C(=O)NS(C)(=O)=O)ccc1-c1cnc(OCC(C)C)c(Cl)c1 | – | 44 µL/min/mg | 32 µL/min/mg | > 30 µM | 0.35 µM | –
CS(=O)(=O)NC(=O)C(=O)c1cc(-c2ccc(Cl)c(Cl)c2)on1 | < 5% | – | – | – | – | –
CS(=O)(=O)NC(=O)c1ccc(=O)n(Cc2ccc(Cl)c(Cl)c2)c1 | < 5% | – | – | – | – | –
CC(C)COc1ncc(-c2ccc(C(=O)NS(C)(=O)=O)cc2)cc1Cl | – | 14 µL/min/mg | < 14 µL/min/mg | – | 1.19 µM | –
CC(C)COc1ncc(-c2cc(F)c(C(=O)NS(C)(=O)=O)cc2F)cc1Cl | – | 47 µL/min/mg | 22 µL/min/mg | > 30 µM | 0.53 µM | IC50 (Cytochrome P450 3A4 [9]): > 50 µM; IC50 (Cytochrome P450 2D6 [10]): > 50 µM; IC50 (Cytochrome P450 2D6 [11]): > 50 µM; IC50 (Cytochrome P450 3A4 [12]): 48.6 µM; IC50 (Cytochrome P450 2C9 [13]): 34.1 µM; Ki [8]: > 30 µM; IC50 (Cytochrome P450 2C9 [14]): 34.7 µM
